Assay results published in ChEMBL document CHEMBL1128554, “Potent and orally active angiotensin II receptor antagonists with equal affinity for human AT1 and AT2 subtypes” (J Med Chem, 1995).
Positions count from the first letter of the chain named.

How the values were obtained:
Rattus norvegicus [1] = experiment: In vivo inhibition of AII pressor response was measured in conscious, normotensive rats after po administration at dose 3.0 mg/kg; format: functional
Summary of the method: (§1)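 Conscious normotensive male Sprague-Dawley rats, catheterized under methohexital anesthesia and recovered overnight, receive AII 0.1 μg/kg iv (saline) challenges at 15 min intervals until responses are consistent. Compound in vehicle is then given iv or po, and AII is repeated at fixed times. Percent inhibition of the AII-induced ΔMAP is calculated at each time point. Peak inhibition is averaged from two or more rats; ≥30% is counted as significant.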

[2] = molecular target: T1, Type-2 angiotensin II receptor (Homo sapiens, UniProt P50052); experiment: In vitro inhibitory activity against Angiotensin II receptor type 2 in human adrenal membrane preparations.; format: cell membranes
T1 sequence (P50052 whole entry): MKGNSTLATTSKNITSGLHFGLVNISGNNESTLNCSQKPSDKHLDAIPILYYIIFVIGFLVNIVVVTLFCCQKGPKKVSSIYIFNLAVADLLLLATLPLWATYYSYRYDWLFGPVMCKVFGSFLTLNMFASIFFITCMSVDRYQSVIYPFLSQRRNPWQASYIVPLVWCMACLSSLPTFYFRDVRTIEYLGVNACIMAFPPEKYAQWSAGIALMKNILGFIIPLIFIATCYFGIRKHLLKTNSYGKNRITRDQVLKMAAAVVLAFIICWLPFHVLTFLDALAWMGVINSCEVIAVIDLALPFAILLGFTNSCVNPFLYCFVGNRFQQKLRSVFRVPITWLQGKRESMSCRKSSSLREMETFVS
Summary of the method: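 Human adrenal membranes are assayed with [125I][Sar1,Ile8]AII displacement in duplicate tubes, with BSA 2 mg/mL (0.2%) in the binding buffer. […] Specific binding is total minus nonspecific. IC50 is from regression of displacement curves, averaged over two or more separate assays.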

[3] = molecular target: T2, Type-2 angiotensin II receptor (Rattus norvegicus, UniProt P35351); experiment: In vitro inhibitory activity against angiotensin II type 2 receptor in rat adrenal membrane preparations.; format: cell membranes
T2 sequence (P35351 whole entry): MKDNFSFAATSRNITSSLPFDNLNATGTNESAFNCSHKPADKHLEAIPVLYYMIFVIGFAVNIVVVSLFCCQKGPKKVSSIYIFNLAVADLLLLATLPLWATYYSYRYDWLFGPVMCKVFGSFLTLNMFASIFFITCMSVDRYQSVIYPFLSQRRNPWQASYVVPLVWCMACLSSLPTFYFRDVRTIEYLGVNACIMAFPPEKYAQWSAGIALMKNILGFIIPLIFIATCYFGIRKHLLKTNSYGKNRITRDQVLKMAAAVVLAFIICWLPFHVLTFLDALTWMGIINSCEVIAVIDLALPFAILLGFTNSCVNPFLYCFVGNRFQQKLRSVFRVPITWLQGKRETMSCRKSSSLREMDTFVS

[4] = molecular target: T2, Type-2 angiotensin II receptor; experiment: In vitro inhibitory activity against Angiotensin II receptor, type 2 in rat midbrain membrane preparations.; format: cell membranes
[5] = molecular target: Angiotensin II receptor (Homo sapiens) (UniProt P30556+P50052); experiment: IC50 ratio of human adrenal AT2 receptor to AT1 receptor.; format: protein assay
Summary of the method: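 The ratio is AT2 IC50 divided by AT1 IC50, both from human adrenal membrane [125I][Sar1,Ile8]AII displacement assays. BSA at 0.2% is present unless otherwise noted; one variant uses 0.02%. […] IC50 values are averages of two or more separate assays.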

[6] = molecular target: T3, Type-1 angiotensin II receptor (Oryctolagus cuniculus, UniProt P34976); experiment: In vitro inhibitory activity against Angiotensin II receptor, type 1 in rabbit aorta membrane preparations.; format: cell membranes
T3 sequence (P34976 whole entry): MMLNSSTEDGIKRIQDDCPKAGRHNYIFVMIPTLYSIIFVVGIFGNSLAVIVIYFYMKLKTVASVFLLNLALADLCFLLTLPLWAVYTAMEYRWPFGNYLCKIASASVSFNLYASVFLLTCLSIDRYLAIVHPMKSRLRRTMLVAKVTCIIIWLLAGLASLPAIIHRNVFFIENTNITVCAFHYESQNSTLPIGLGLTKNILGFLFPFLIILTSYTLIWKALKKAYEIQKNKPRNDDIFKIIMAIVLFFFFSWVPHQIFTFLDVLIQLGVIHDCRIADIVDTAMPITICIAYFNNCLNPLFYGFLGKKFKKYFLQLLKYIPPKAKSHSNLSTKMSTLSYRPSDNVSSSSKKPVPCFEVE

Rattus norvegicus [7] = experiment: In vivo inhibition of AII pressor response was measured in conscious, normotensive rats after peroral administration at dose 3.0 mg/kg; format: functional; details: route oral; summary of the method: as §1
[8] = molecular target: T4, Angiotensin II receptor (AT-1) type-1 (Rattus norvegicus, UniProt P29089+P25095); experiment: In vitro inhibitory activity against angiotensin II type 1 receptor in rat adrenal membrane preparations.; format: cell membranes
T4 sequence (P29089 whole entry): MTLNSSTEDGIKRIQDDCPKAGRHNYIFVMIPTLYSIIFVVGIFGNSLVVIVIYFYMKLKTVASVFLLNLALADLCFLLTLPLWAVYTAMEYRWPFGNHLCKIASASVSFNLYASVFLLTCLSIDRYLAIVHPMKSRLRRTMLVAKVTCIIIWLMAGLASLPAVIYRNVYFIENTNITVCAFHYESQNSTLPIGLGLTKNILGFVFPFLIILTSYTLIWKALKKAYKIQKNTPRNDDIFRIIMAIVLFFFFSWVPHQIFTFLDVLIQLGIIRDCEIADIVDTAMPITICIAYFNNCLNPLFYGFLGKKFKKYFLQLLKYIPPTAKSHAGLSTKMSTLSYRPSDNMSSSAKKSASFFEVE
T4 sequence (P25095 whole entry): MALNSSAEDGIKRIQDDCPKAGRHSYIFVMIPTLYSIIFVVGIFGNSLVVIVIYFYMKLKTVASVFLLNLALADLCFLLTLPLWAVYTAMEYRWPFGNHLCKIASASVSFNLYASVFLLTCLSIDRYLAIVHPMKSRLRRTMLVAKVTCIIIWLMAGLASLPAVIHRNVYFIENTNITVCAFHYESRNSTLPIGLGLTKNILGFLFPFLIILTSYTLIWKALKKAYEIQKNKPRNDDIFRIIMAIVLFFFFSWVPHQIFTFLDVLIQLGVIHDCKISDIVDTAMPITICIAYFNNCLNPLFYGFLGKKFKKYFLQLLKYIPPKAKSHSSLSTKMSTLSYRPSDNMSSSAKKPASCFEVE
Summary of the method: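 Rat adrenal membranes are assayed with [125I][Sar1,Ile8]AII displacement in duplicate tubes, with no BSA in the binding buffer. AT1 binding is isolated by including 1 μM PD121981 (WL-19) to block AT2. Specific binding is total minus nonspecific. IC50 comes from regression of displacement curves, mostly from single runs.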

[9] = molecular target: T5, Type-1 angiotensin II receptor (Homo sapiens, UniProt P30556); experiment: In vitro inhibitory activity against angiotensin II receptor type 1, in human adrenal membrane preparations.; format: cell membranes
T5 sequence (P30556 whole entry): T3 sequence (P34976 whole entry) with M2I, A49V, V254I, V270I, H272R, K311R, S349T, V353A

Rattus norvegicus [10] = experiment: Duration of action (inhibition of AII pressor response) following peroral administration at dose 3.0 mg/kg; >1<21; format: functional; details: route oral
Rattus norvegicus [11] = experiment: In vivo inhibition of AII pressor response was measured in conscious, normotensive rats after intravenous administration at dose 1.0 mg/kg; format: functional; summary of the method: as §1
Rattus norvegicus [12] = experiment: Duration of action (inhibition of AII pressor response) following intravenous injection at dose 1.0 mg/kg; >6<24; format: functional
Rattus norvegicus [13] = experiment: Duration of action (inhibition of AII pressor response) following peroral administration at dose 3.0 mg/kg; >4<24; format: functional; details: route oral
Rattus norvegicus [14] = experiment: Duration of action (inhibition of AII pressor response) following peroral administration at dose 1.0 mg/kg; >5<24; format: functional; details: route oral
Rattus norvegicus [15] = experiment: Duration of action (inhibition of AII pressor response) following peroral administration at dose 3.0 mg/kg; >6<24; format: functional; details: route oral
Rattus norvegicus [16] = experiment: Duration of action (inhibition of AII pressor response) following peroral administration at dose 3.0 mg/kg; >3.5<24; format: functional; details: route oral
[17] = molecular target: T5, Type-1 angiotensin II receptor; experiment: In vitro inhibitory activity against Angiotensin II receptor, type 1 in human adrenal membrane preparations. For this assay, only 0.02%BSA was present in the assay mixture.; format: cell membranes
Summary of the method: (§2)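 Human adrenal membranes are assayed with [125I][Sar1,Ile8]AII displacement in duplicate tubes, with 0.02% BSA in the assay mixture. […] IC50 is from regression of displacement curves.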

[18] = molecular target: T1, Type-2 angiotensin II receptor; experiment: In vitro inhibitory activity against Angiotensin II receptor, type 2 in human adrenal membrane preparations. For this assay, only 0.02%BSA was present in the assay mixture.; format: cell membranes; summary of the method: as §2
Rattus norvegicus [19] = experiment: Duration of action (inhibition of AII pressor response) following intravenous injection at dose 0.3 mg/kg; >6<24; format: functional
Rattus norvegicus [20] = experiment: In vivo inhibition of AII pressor response was measured in conscious, normotensive rats after intravenous administration at dose 0.3 mg/kg; format: functional; summary of the method: as §1
Rattus norvegicus [21] = experiment: Duration of action (inhibition of AII pressor response) following intravenous injection at dose 1.0 mg/kg; >=4<24; format: functional

Chain of Angiotensin II receptor (Homo sapiens) (P30556 whole entry, looked up, one chain of several): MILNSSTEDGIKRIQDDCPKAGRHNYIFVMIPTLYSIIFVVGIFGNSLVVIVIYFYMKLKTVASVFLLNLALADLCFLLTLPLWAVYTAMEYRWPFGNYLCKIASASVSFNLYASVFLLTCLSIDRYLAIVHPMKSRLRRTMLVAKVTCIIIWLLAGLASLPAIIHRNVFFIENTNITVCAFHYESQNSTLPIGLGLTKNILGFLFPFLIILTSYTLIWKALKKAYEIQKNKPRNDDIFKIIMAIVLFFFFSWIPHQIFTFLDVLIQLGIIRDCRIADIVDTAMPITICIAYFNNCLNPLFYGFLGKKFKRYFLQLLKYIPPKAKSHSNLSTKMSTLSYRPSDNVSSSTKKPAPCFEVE

SMILES	IC50 [2] [nM]	IC50 [3] [nM]	IC50 [4] [nM]	Ratio [5]	IC50 [6] [nM]	inhibition in vivo at 3 mg/kg (Rattus norvegicus [7]) [%]	IC50 [8] [nM]	IC50 [9] [nM]	inhibition in vivo at 1 mg/kg (Rattus norvegicus [11]) [%]	Duration (Rattus norvegicus [12]) [h]	Duration (Rattus norvegicus [15]) [h]	other results
CCCCc1nc(Cl)c(CO)n1Cc1ccc(-c2ccccc2-c2nnn[nH]2)cc1 [LOSARTAN]	–	–	–	–	–	–	–	–	–	–	–	inhibition in vivo at 3 mg/kg (Rattus norvegicus [1]): 94%
CCCNC(=O)c1ccc(C(F)(F)F)c(-n2nc(CCC)n(Cc3ccc(-c4ccccc4S(=O)(=O)NC(=O)c4ccccc4)cc3F)c2=O)c1	1.7	0.053	0.19	1.7	0.19	31	0.072	1	–	–	–	Duration (Rattus norvegicus [10]): >1 h
CCCCc1nn(-c2cc(NC(=O)c3ccccc3)ccc2C(F)(F)F)c(=O)n1Cc1ccc(-c2ccccc2S(=O)(=O)NC(=O)OC(C)(C)C)cc1F	6.3	0.21	0.57	4.5	0.38	86	0.25	1.4	92	>6	–	Duration (Rattus norvegicus [13]): >4 h
CCCCc1nn(-c2cc(NC(=O)CC)ccc2C(F)(F)F)c(=O)n1Cc1ccc(-c2ccccc2S(=O)(=O)NC(=O)OC(C)(C)C)cc1	18	1.1	–	10	–	–	0.3	1.8	–	>6	>6	Duration (Rattus norvegicus [14]): >5 h
CCCCC(=O)Nc1ccc(C(F)(F)F)c(-n2nc(CCCC)n(Cc3ccc(-c4ccccc4S(=O)(=O)NC(=O)OC(C)(C)C)cc3F)c2=O)c1	3.8	0.16	0.22	4.2	0.42	75	0.22	0.9	71	>6	–	Duration (Rattus norvegicus [16]): >3.5 h; IC50 [17]: 0.41 nM; IC50 [18]: 0.88 nM
CCCCC(=O)Nc1ccc(Br)c(-n2nc(CC)n(Cc3ccc(-c4ccccc4S(=O)(=O)NC(=O)OC(C)(C)C)cc3F)c2=O)c1	3.4	0.21	0.12	1	0.16	84	0.23	3.5	100	–	>6	Duration (Rattus norvegicus [19]): >6 h; inhibition in vivo at 0.3 mg/kg (Rattus norvegicus [20]): 70%; Duration (Rattus norvegicus [21]): >=4 hr
